Source: ChEMBL document CHEMBL1152785, “Synthesis and biological evaluation of a series of novel inhibitor of Nek2/Hec1 analogues” (J Med Chem, 2009)
Activity calls are given as the source filed them. No cut-off for these calls is given here.

Columns and labels:
[1] = test system: MDA-MB-231; test: Cytotoxicity against human MDA-MB-231 cells after 4 days XTT assay; type: functional, cell-based; details: MDA-MB-231, 96 h
Procedure, shortened: (§1)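 XTT assay with four-day drug treatment. Cells were plated one day before dosing and drug was added on day 2. XTT was read on day 5 after drug addition by absorbance at 595 nm. Absorbance was converted to percent survival against mock-treated cells to give dose-dependent cytotoxicity. Triplicate sets. HeLa, MDA-MB231 and MDA-MB468 were maintained in DMEM with 10% FBS.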

[2] = test system: MDA-MB-468; test: Cytotoxicity against human MDA-MB-468 cells after 4 days by XTT assay; type: functional, cell-based; details: MDA-MB-468, 96 h; procedure, shortened: as §1
[3] = test system: HeLa; test: Cytotoxicity against human HeLa cells after 4 days by XTT assay; type: functional, cell-based; details: 96 h; procedure, shortened: as §1
[4] = test system: K562; test: Cytotoxicity against human K562 cells after 4 days by XTT assay; type: functional, cell-based; details: K562, 96 h
[5] = target: T1, Kinetochore protein NDC80 homolog (Homo sapiens) (UniProt O14777); test: Binding affinity to Hec1 in human HeLa cell extract by affinity pulldown assay; type: cell-free
T1 sequence (whole entry): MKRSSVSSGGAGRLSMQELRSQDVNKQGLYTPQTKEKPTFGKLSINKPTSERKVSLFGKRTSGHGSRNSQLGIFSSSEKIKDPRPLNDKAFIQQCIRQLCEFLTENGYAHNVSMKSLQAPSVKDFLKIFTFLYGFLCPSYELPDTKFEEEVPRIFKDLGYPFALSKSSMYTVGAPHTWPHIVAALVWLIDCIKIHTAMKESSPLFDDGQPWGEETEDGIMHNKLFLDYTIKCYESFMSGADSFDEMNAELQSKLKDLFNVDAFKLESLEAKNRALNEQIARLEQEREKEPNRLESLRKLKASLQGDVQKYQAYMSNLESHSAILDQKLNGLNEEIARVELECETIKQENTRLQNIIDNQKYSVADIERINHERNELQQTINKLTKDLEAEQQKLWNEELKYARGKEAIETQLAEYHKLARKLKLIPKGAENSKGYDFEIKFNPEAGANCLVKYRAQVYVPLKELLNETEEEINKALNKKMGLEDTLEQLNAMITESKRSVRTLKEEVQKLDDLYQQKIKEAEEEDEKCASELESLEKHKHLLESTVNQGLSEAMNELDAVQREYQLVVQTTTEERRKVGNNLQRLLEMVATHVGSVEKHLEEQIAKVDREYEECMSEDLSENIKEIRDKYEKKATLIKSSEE
Procedure, shortened: (§2)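 Compounds were conjugated to affi-gel matrix. HeLa cell extract was incubated with control or compound-conjugated matrices and the precipitates were washed thoroughly. Bound proteins were resolved by SDS-PAGE and Western blotted for Hec1 and Nek2. Whole cell extract served as input, in duplicates.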

[6] = target: T2, Serine/threonine-protein kinase Nek2 (Homo sapiens) (UniProt P51955); test: Binding affinity to NeK2 in human HeLa cell extract by affinity pulldown assay; type: cell-free; procedure, shortened: as §2
T2 sequence (whole entry): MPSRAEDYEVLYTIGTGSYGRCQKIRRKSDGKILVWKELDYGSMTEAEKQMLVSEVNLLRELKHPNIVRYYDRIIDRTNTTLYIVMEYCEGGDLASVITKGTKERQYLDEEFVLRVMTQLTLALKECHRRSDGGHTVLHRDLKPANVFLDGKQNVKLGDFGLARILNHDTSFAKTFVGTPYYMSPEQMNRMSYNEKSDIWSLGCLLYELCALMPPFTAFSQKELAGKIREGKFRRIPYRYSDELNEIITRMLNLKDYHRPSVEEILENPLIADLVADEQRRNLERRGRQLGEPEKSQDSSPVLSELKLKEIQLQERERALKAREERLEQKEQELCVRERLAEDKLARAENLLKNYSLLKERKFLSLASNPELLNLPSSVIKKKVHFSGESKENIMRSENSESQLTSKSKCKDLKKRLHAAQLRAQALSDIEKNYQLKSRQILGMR

[7] = test system: HeLa; test: Anticancer activity against human HeLa cells assessed as reduction of Nek2 level at 6.25 uM by Western blot assay; type: functional, cell-based
Procedure, shortened: (§3)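 HeLa cells in DMEM with 10% FBS were treated with compound at 6.25 μM and harvested at various time points. Extracts were run on SDS-PAGE and Western blotted for Nek2 and Hec1, with p84 (nuclear matrix protein) as loading control. Nek2 level was followed over time after treatment.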

[8] = test system: HeLa; test: Anticancer activity against human HeLa cells assessed as reduction of Nek2 level at 6.25 uM after 8 to 11 hrs by Western blot assay; type: functional; design: scale not given: the % may be the effect or the level left; procedure, shortened: as §3
[9] = target: T1, Kinetochore protein NDC80 homolog (Homo sapiens); test: Inhibition of Hec1/Nek2 complex in human Hela cells assessed as mitotic abnormality with multipolar spindle configuration at 3.75 uM after 24 hrs by immuno-fluorescent staining; type: cell-based
Procedure, shortened: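 HeLa cells were treated with compound at 3.75 μM or buffer mock for 24 h. Cells were immunostained for α-tubulin and γ-tubulin with DAPI for DNA. Mitotic cells were examined for spindle pole number, i.e. multipolar spindles.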

[10] = test system: HeLa; test: Anticancer activity against human HeLa cells expressing H2B-GFP assessed as increase in rate of chromosome misalignment at 2.5 uM after 24 hrs; type: functional, cell-based
Procedure, shortened: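 HeLa cells expressing the chromosome marker H2B-GFP were treated with compound at 2.5 μM. The incidence of metaphase chromosome alignment was scored. Triplicate sets were measured to give averages and deviations.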

[11] = test system: HeLa; test: Induction of apoptosis in human HeLa cells assessed as morphological changes with membrane bubbling at 2.5 uM; type: functional, cell-based
Procedure, shortened: (§4)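 HeLa cells were treated with compound at 2.5 μM, with buffer as mock control. Phase contrast images were taken at various time points to assess dying-cell morphology such as membrane bubbling. Cell cycle profiling was done by FACS at 72 h.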

[12] = test system: HeLa; test: Cell cycle arrest in human HeLa cells assessed as accumulation at subG1 phase at 2.5 uM after 72 hrs by FACS analysis; type: functional; procedure, shortened: as §4
[13] = target: T1, Kinetochore protein NDC80 homolog (Homo sapiens); test: Inhibition of Hec1/Nek2 complex in human Hela cells assessed as mitotic abnormality with multipolar spindle configuration at 3.75 uM after 24 hrs by immuno-fluorescent staining
[14] = test system: HeLa; test: Anticancer activity against human HeLa cells assessed as reduction of Nek2 level at 25 uM by Western blot assay; type: functional, cell-based

Cc1ccc(-c2csc(N(C)C(=O)c3ccccc3)n2)c(C)c1
IC50 [1]: 13.5 µM
IC50 [2]: 16 µM
IC50 [3]: 20.2 µM
IC50 [4]: 14.8 µM

COc1ccc(C(=O)/N=c2\scc(-c3c(C)cc(C)cc3C)n2C)c(OC)c1
IC50 [1]: 22.1 µM
IC50 [2]: 21 µM
IC50 [3]: 22 µM
IC50 [4]: 23.7 µM

Cc1cc(C)c(-c2csc(NC(=O)c3ccccc3)n2)c(C)c1
IC50 [1]: 1.7 µM
IC50 [2]: 2.1 µM
IC50 [3]: 2.4 µM
IC50 [4]: 2.5 µM
Activity [5]: Active
Activity [6]: inactive
Activity [7]: Active
Activity [8]: 50%
Activity [9]: Active
Activity [10]: Active
Activity [11]: Active
Activity [12]: 19.9%
Activity [13]: Active

Cc1cc(C)c(-c2csc(NC(=O)c3cnccn3)n2)c(C)c1
IC50 [1]: 3.2 µM
IC50 [2]: 4.7 µM
IC50 [3]: 5.7 µM
IC50 [4]: 5.9 µM

Cc1ccc(-c2csc(N)n2)c(C)c1
IC50 [1]: > 40 µM
IC50 [2]: > 40 µM
IC50 [3]: > 40 µM
IC50 [4]: > 40 µM

Cc1cc(C)c(-c2csc(N)n2)c(C)c1
IC50 [1]: > 40 µM
IC50 [2]: > 40 µM
IC50 [3]: > 40 µM
IC50 [4]: > 40 µM

Cc1cc(C)c(-c2csc(NC(=O)c3ccc(O)cc3O)n2)c(C)c1
IC50 [1]: 22.5 µM
IC50 [2]: 21.3 µM
IC50 [3]: > 40 µM
IC50 [4]: > 40 µM

COc1cc(C)cc(C)c1-c1csc(NC(=O)c2ccccc2)n1
IC50 [1]: 7.2 µM
IC50 [2]: 10.7 µM
IC50 [3]: 10.6 µM
IC50 [4]: 7.3 µM

Cc1ccc(-c2csc(NC(=S)c3ccccc3)n2)c(C)c1
IC50 [1]: 21.1 µM
IC50 [2]: 19.6 µM
IC50 [3]: 18.6 µM
IC50 [4]: 22.9 µM

Cc1ccc(-c2coc(NC(=O)c3ccccc3)n2)c(C)c1
IC50 [1]: 14.4 µM
IC50 [2]: 16 µM
IC50 [3]: 18.6 µM
IC50 [4]: 19.2 µM

Cc1cc(C)c(-c2csc(NC(=O)c3ccccc3)n2)c(O)c1
IC50 [1]: 11.8 µM
IC50 [2]: > 40 µM
IC50 [3]: 13.1 µM
IC50 [4]: 11.9 µM

Cc1ccc(-c2csc(NC(=O)c3ccncc3)n2)c(C)c1
IC50 [1]: 1.1 µM
IC50 [2]: 3.4 µM
IC50 [3]: 1.6 µM
IC50 [4]: 1.2 µM
Activity [6]: inactive

COc1ccc(C(=O)Nc2nc(-c3ccc(C)cc3C)cs2)c(OC)c1
IC50 [1]: 23.4 µM
IC50 [2]: > 40 µM
IC50 [3]: > 40 µM
IC50 [4]: > 40 µM

Cc1cc(C)c(-c2csc(NC(=O)c3ccccc3C(F)(F)F)n2)c(C)c1
IC50 [1]: 5.9 µM
IC50 [2]: 4.1 µM
IC50 [3]: 10.6 µM
IC50 [4]: 7.5 µM

COc1ccc(C(=O)N(C)c2nc(-c3c(C)cc(C)cc3C)cs2)c(OC)c1
IC50 [1]: 10.6 µM
IC50 [2]: 18.7 µM
IC50 [3]: > 40 µM
IC50 [4]: 15.5 µM

Cc1cc(C)c(-c2csc(N(CC(=O)O)C(=O)c3ccccc3)n2)c(C)c1
IC50 [1]: > 40 µM
IC50 [2]: > 40 µM
IC50 [3]: > 40 µM
IC50 [4]: > 40 µM

Cc1cc(C)c(-c2csc(NC(=O)c3cncn3C)n2)c(C)c1
IC50 [1]: 6.8 µM
IC50 [2]: 10.7 µM
IC50 [3]: 11.2 µM
IC50 [4]: 10.1 µM

Cc1ccc(-c2csc(NC(=O)c3cncn3C)n2)c(C)c1
IC50 [1]: > 25 µM
IC50 [2]: > 25 µM
IC50 [3]: > 25 µM
IC50 [4]: > 25 µM

Cc1ccc(-c2csc(NS(=O)(=O)Cc3ccccc3)n2)c(C)c1
IC50 [1]: > 40 µM
IC50 [2]: > 40 µM
IC50 [3]: > 40 µM
IC50 [4]: > 40 µM

Cc1ccc(-c2csc(NC(=O)c3cccnc3)n2)c(C)c1
IC50 [1]: 4.1 µM
IC50 [2]: 5.5 µM
IC50 [3]: 5.8 µM
IC50 [4]: 8.2 µM

COc1ccc(C(=O)Nc2nc(-c3c(C)cc(C)cc3C)cs2)c(OC)c1
IC50 [1]: 9.7 µM
IC50 [2]: 11.2 µM
IC50 [3]: 13.6 µM
IC50 [4]: 9.5 µM

Cc1ccc(-c2csc(NC(=O)c3cnccn3)n2)c(C)c1
IC50 [1]: > 25 µM
IC50 [2]: > 25 µM
IC50 [3]: > 25 µM
IC50 [4]: > 25 µM

Cc1ccc(-c2csc(NC(=O)c3ccccn3)n2)c(C)c1
IC50 [1]: 7.5 µM
IC50 [2]: 6.2 µM
IC50 [3]: 14.5 µM
IC50 [4]: 13.3 µM

Cc1cc(C)c(-c2csc(NC(=O)N3CCOCC3)n2)c(C)c1
IC50 [1]: 1.6 µM
IC50 [2]: 4.2 µM
IC50 [3]: 2.5 µM
IC50 [4]: 3.8 µM
Activity [6]: inactive
Activity [7]: Active
Activity [8]: 50%
Activity [9]: Active
Activity [10]: Active
Activity [11]: Active
Activity [12]: 20.1%
Activity [13]: Active

COc1ccc(C(=O)Nc2nc(-c3c(C)cc(C)cc3C)cs2)c(O)c1
IC50 [1]: 11.8 µM
IC50 [2]: 14.4 µM
IC50 [3]: 14.4 µM
IC50 [4]: 14.8 µM

COc1ccccc1C(=O)Nc1nc(-c2c(C)cc(C)cc2C)cs1
IC50 [1]: > 40 µM
IC50 [2]: > 40 µM
IC50 [3]: > 40 µM
IC50 [4]: > 40 µM

Cc1ccc(-c2csc(NS(=O)(=O)c3ccccc3)n2)c(C)c1
IC50 [1]: > 40 µM
IC50 [2]: > 40 µM
IC50 [3]: > 40 µM
IC50 [4]: > 40 µM
Activity [5]: inactive
Activity [14]: inactive
Activity [12]: 2.9%

Cc1ccc(-c2csc(NC(=O)N3CCOCC3)n2)c(C)c1
IC50 [1]: 5.8 µM
IC50 [2]: 4 µM
IC50 [3]: 4.7 µM
IC50 [4]: 4.2 µM

Cc1cc(C)c(-c2csc(NC(=O)c3ccccn3)n2)c(C)c1
IC50 [1]: 4.1 µM
IC50 [2]: 2.3 µM
IC50 [3]: 5.2 µM
IC50 [4]: 4.9 µM

Cc1cc(C)c(-c2csc(NC(=O)c3cccnc3)n2)c(C)c1
IC50 [1]: 3.2 µM
IC50 [2]: 3 µM
IC50 [3]: 3.6 µM
IC50 [4]: 3.9 µM

Cc1cc(C)c(-c2csc(N(C)C(=O)c3ccccc3)n2)c(C)c1
IC50 [1]: 11.6 µM
IC50 [2]: 10.8 µM
IC50 [3]: 14.1 µM
IC50 [4]: 9.2 µM

Cc1cc(C)c(-c2csc(NC(=O)c3nccs3)n2)c(C)c1
IC50 [1]: 4.7 µM
IC50 [2]: 11.8 µM
IC50 [3]: 11.2 µM
IC50 [4]: 14.5 µM

Cc1ccc(-c2csc(NC(=O)c3nccs3)n2)c(C)c1
IC50 [1]: 2.9 µM
IC50 [2]: 6.2 µM
IC50 [3]: 7.4 µM
IC50 [4]: 10.1 µM

CCOC(=O)CN(C(=O)c1ccccc1)c1nc(-c2c(C)cc(C)cc2C)cs1
IC50 [1]: 15.8 µM
IC50 [2]: 20.2 µM
IC50 [3]: 22.2 µM
IC50 [4]: 20.2 µM
